As a reminder, the IC50 is the concentration that gives 50% inhibition. Low readings indicate greater potency, high ones weaker potency. The term IC90 denotes the point of the concentration-response curve where the effect stands at 90%. A high value points to weaker potency.

Here are results for 16 molecules from ChEMBL document CHEMBL1129960, “Design, synthesis, and antiviral evaluation of 2-substituted 4,5-dichloro- and 4,6-dichloro-1-beta-D-ribofuranosylbenzimidazoles as potential agents for human cytomegalovirus infections” (J Med Chem, 1997).

Test [1] relates to Human betaherpesvirus 5. Nature of the test: Concentration required for 50% inhibition of HCMV replication was measured using a Plaque reduction assay. The class given is functional, organism-based. The procedure, abridged:
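HCMV Towne (P0) plaque reduction in HFF cells, ~100 pfu/cm². After adsorption, compound in growth medium at 4–8 concentrations in duplicate wells; 7–10 days at 37 °C. Crystal violet stain, microscopic plaque count. Percent plaque reduction vs no-drug wells; IC50 by linear regression vs log concentration.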

The next test deals with HFF. In words: Visual cytotoxicity was scored on HFF cells at time of HCMV plaque enumeration. The format is functional, cell-based. The conditions noted are these: Homo sapiens. The method in brief: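 Uninfected stationary HFF cells from the HCMV plaque assay plates, inspected microscopically for cytotoxicity at the time plaques were counted (7–10 days, 37 °C).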
Another test deals with Human alphaherpesvirus 1. In words: Antiviral activity was measured by plaque assay against HSV-1 virus by ELISA method. The class given is functional, organism-based. The method in brief:
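HSV-1 (KOS) in BSC-1 cells, 10 000 cells/well seeded in MEM(E) + 10% calf serum, overnight at 37 °C; drug in quadruplicate plus 100 pfu/well virus; 3 days at 37 °C. ELISA read-out with HRP-rabbit anti-HSV-1 and TMB, absorbance at 450/570 nm. Percent reduction vs virus-only wells; IC50 by linear regression on log concentration.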
Background: ELISA stands for enzyme-linked immunosorbent assay.

In a further test the test system is KB. In words: Inhibition of KB cell growth was determined. The format is functional, cell-based. The conditions noted are these: Homo sapiens. The method in brief:
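KB cells seeded at 3000–5000/well and incubated overnight; compound at 6–8 concentrations in quadruplicate; 48 h at 37 °C in CO2, about two population doublings. Ethanol fixation, 0.1% crystal violet stain, acidified ethanol elution, read at 570 nm. IC50 by linear regression vs log concentration.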

The subject of test [2] is Human betaherpesvirus 5. In words: Concentration required for 90% inhibition of HCMV replication was measured using a yield reduction assay. The class given is functional. The method in brief: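 HCMV yield reduction in HFF cells infected at moi 0.5–1 pfu/cell. Compound in duplicate as 1:3 serial dilutions from 100 to 0.05 μM; 7 days at 37 °C. One freeze-thaw, then progeny titered by plaque count on secondary HFF plates (1:3 dilutions). IC90 from regression of percent inhibition vs log concentration.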

Some results are limits rather than exact numbers.

Consider `Clc1cc(Cl)c2[nH]c(Cl)nc2c1`, for which the IC50 is 5.1 µM in the test with Human betaherpesvirus 5 [1], 32 µM in the test with HFF, above 100 µM with Human alphaherpesvirus 1 and above 100 µM in the test on KB.

On to `Clc1nc2c(Cl)c(Cl)ccc2[nH]1`, for which the IC50 in the test with Human betaherpesvirus 5 [1] is 8 µM; in the test on HFF, 32 µM; in the test on Human alphaherpesvirus 1, above 100 µM; in the test on KB, 80 µM.

For `OC[C@H]1O[C@H](n2c(Br)nc3cc(Cl)c(Cl)cc32)[C@@H](O)[C@H]1O`, in the test with Human betaherpesvirus 5 [2], the 90% effect level (IC90) was put at 0.2 µM. In the test on KB, the IC50 was above 100 µM.

Consider `Nc1nc2c(Cl)cc(Cl)cc2[nH]1`, for which the IC50 with Human betaherpesvirus 5 [1] is above 100 µM; in the test with HFF, 100 µM; in the test on Human alphaherpesvirus 1, above 100 µM.

With `OC[C@H]1O[C@@H](n2c(Cl)nc3cc(Cl)c(Cl)cc32)[C@H](O)[C@@H]1O`, in the test on Human betaherpesvirus 5 [2], it took 1.4 µM to reach the 90% level (IC90).

Consider `CSc1nc2c(Cl)cc(Cl)cc2n1C1O[C@H](CO)[C@@H](O)[C@H]1O` (stereo partly drawn), for which the half-maximal inhibitory concentration (IC50) was 110 µM with Human betaherpesvirus 5 [1], 150 µM with HFF, above 300 µM in the test on Human alphaherpesvirus 1 and 270 µM in the test with KB.

For the molecule `[N-]=[N+]=Nc1nc2c(Cl)cc(Cl)cc2n1C1O[C@H](CO)[C@@H](O)[C@H]1O` (stereo partly drawn), the IC50 is 110 µM with Human betaherpesvirus 5 [1] and above 100 µM with HFF. For the same molecule, in the test on Human betaherpesvirus 5 [2], it took 41 µM to reach the 90% level (IC90).

As to `OC[C@H]1OC(n2c(Br)nc3c(Cl)c(Cl)ccc32)[C@H](O)[C@@H]1O` (stereo partly drawn), the IC50 in the test with Human betaherpesvirus 5 [1] is 2.4 µM; in the test on HFF, 161 µM; in the test with Human alphaherpesvirus 1 it was above 100 µM; with KB it was above 100 µM. In the test with Human betaherpesvirus 5 [2], this molecule came in with a 90% effect concentration (IC90) of 1 µM.

`Nc1nc2c(Cl)cc(Cl)cc2n1C1O[C@H](CO)[C@@H](O)[C@H]1O` (stereo partly drawn): the half-maximal inhibitory concentration (IC50) was above 100 µM in the test with Human betaherpesvirus 5 [1], above 100 µM in the test on HFF, above 300 µM in the test on Human alphaherpesvirus 1 and above 300 µM with KB. The molecule further yielded an IC90 with Human betaherpesvirus 5 [2] above 100 µM.

With `OC[C@H]1OC(n2c(Cl)nc3c(Cl)cc(Cl)cc32)[C@H](O)[C@@H]1O` (stereo partly drawn), the IC50 was 10 µM in the test with Human betaherpesvirus 5 [1], 77 µM in the test on HFF, above 300 µM with Human alphaherpesvirus 1 and 230 µM in the test on KB. Moreover, the IC90 with Human betaherpesvirus 5 [2] stood at 4.5 µM.

For `OC[C@H]1OC(n2c(S)nc3c(Cl)cc(Cl)cc32)[C@H](O)[C@@H]1O` (stereo partly drawn), the IC50 in the test on Human betaherpesvirus 5 [1] was above 100 µM; with HFF it was above 100 µM; in the test with Human alphaherpesvirus 1, above 300 µM; in the test with KB it was above 300 µM.

Turning to `OC[C@H]1OC(n2c(Cl)nc3c(Cl)c(Cl)ccc32)[C@H](O)[C@@H]1O` (stereo partly drawn), the IC50 in the test with Human betaherpesvirus 5 [1] is 16 µM; in the test with HFF, above 100 µM; with Human alphaherpesvirus 1 it was above 100 µM; in the test with KB, above 100 µM. Also, in the test on Human betaherpesvirus 5 [2], the 90% effect level (IC90) was put at 6 µM.

For `OC[C@H]1OC(n2c(SCc3ccccc3)nc3c(Cl)cc(Cl)cc32)[C@H](O)[C@@H]1O` (stereo partly drawn), the half-inhibitory concentration (IC50) in the test with Human betaherpesvirus 5 [1] is 41 µM; in the test with HFF, 32 µM; in the test on Human alphaherpesvirus 1 it was 140 µM; with KB, 122 µM.

Regarding `OC[C@H]1OC(n2c(Br)nc3c(Cl)cc(Cl)cc32)[C@H](O)[C@@H]1O` (stereo partly drawn), the IC50 in the test on Human betaherpesvirus 5 [1] is 1.6 µM; with HFF, 127 µM; in the test with Human alphaherpesvirus 1, above 300 µM; in the test on KB it was 150 µM. In the test with Human betaherpesvirus 5 [2], this molecule showed an IC90 of 2.1 µM.

For `O=C(O)P(=O)(O)O` [FOSCARNET], the concentration for half-maximal inhibition (IC50) with HFF was above 100 µM.

With `Nc1nc2c(ncn2COC(CO)CO)c(=O)[nH]1` [GANCICLOVIR], the IC50 in the test on HFF and in the test with KB was above 100 µM throughout. In the test with Human betaherpesvirus 5 [2], this molecule had an IC90 of 1.6 µM.
